Tests used:
[1] = biological target: Casein kinase I isoform alpha/subunit beta (Homo sapiens, UniProt P48729+P67870); assay: Inhibition of human CK1-alpha/CK2beta; type: protein-complex assay
[2] = biological target: Glycogen synthase kinase-3 (Homo sapiens, UniProt P49840+P49841); assay: Inhibition of human GSK3alpha/ GSK3-beta; type: protein assay
[3] = biological target: Cyclin-dependent kinase 5/CDK5 activator 1 (Homo sapiens, UniProt Q00535); assay: Inhibition of human CDK5/p25; type: protein-complex assay
Sequence of Cyclin-dependent kinase 5/CDK5 activator 1 (Q00535 whole entry): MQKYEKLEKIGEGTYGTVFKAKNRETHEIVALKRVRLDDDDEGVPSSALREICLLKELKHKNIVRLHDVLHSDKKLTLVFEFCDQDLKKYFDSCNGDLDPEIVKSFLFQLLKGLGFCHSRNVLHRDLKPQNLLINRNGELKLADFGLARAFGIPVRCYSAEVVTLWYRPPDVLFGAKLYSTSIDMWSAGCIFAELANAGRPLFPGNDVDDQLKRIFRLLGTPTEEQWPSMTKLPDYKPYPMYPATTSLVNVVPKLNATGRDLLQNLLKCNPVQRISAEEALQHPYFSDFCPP
Sequence of Cyclin-dependent kinase 5/CDK5 activator 1 (Q15078 whole entry, further chain): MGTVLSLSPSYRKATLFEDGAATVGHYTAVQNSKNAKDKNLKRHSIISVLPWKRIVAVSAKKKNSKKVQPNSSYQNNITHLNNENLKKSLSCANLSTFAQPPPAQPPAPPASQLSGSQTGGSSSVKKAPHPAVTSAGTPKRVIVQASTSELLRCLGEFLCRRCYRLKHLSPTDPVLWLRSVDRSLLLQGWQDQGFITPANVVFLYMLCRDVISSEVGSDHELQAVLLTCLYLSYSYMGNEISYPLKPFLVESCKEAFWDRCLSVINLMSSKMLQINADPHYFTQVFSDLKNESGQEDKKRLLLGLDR
Outline: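 CDK5/p25 kinase activity measured with 15 ATP and histone H1 as protein substrate; IC50 derived from dose-response curves.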

SF-268 = assay: Cytotoxicity against human SF268 cells; type: functional

Sequence of Casein kinase I isoform alpha/subunit beta (P67870 whole entry, canonical isoform): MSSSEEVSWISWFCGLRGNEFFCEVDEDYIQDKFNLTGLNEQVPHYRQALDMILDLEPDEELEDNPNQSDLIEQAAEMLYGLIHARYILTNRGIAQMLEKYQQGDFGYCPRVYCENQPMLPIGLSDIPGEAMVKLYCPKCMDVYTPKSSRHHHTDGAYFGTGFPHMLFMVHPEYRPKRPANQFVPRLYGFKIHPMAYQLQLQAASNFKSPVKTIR
Sequence of Casein kinase I isoform alpha/subunit beta (P48729 whole entry, canonical isoform): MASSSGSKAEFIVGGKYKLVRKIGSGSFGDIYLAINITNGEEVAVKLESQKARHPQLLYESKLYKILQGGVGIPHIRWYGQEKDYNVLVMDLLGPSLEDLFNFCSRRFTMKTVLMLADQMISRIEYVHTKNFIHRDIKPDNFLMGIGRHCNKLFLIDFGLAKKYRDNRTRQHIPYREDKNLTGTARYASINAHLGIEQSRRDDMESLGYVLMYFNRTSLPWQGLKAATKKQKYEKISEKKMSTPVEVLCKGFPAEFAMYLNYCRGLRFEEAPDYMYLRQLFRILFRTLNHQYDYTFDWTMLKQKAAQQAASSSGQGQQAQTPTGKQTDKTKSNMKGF

Structure (SMILES)	IC50 [1] [µM]	IC50 [2] [µM]	IC50 [3] [µM]	GI50 (SF-268) [µM]
CN1C(=O)/C(=C/c2ccc3c(c2)OCO3)N=C1N [LEUCETTAMINE B]	> 100	15		
CN1C(=O)/C(=C/c2ccc3c(c2)OCO3)N=C1NCC/N=C/c1ccc([N+](=O)[O-])cc1	> 100	> 100	> 100	
CN1C(=O)/C(=C/c2ccc3c(c2)OCO3)N=C1NCCNCc1ccc2c(c1)OCC2	> 100	> 10	> 100	
CN1C(=O)/C(=C/c2ccc3c(c2)OCO3)N=C1NCC/N=C/c1ccc2c(c1)OCO2	> 100	0.86	> 100	
CN1C(=O)/C(=C/c2ccc3c(c2)OCO3)N=C1NCCNCc1ccc2c(c1)OCO2	> 100	> 10	> 100	
CN1C(=O)/C(=C/c2ccc3c(c2)OCO3)N=C1NCCNCc1ccc(Cl)cc1	> 100	> 100	> 100	
CN1C(=O)/C(=C/c2ccc3c(c2)OCO3)N=C1NCCNCc1ccc([N+](=O)[O-])cc1	> 100	> 100	> 100	
CN1C(=O)/C(=C/c2ccc3c(c2)OCO3)N=C1NCC/N=C/c1ccc(Cl)cc1	> 100	> 100	> 100	
COc1cc(/C=C2\N=C(N)NC2=O)ccc1O [POLYANDROCARPAMINE A]				65

More lines, main results first:

IC50 [1] [µM]	IC50 [2] [µM]	IC50 [3] [µM]	Structure (SMILES)	GI50 (SF-268) [µM]
> 100	> 100	> 100	COc1cc(CNCCNC2=N/C(=C\c3ccc4c(c3)OCO4)C(=O)N2C)cc(OC)c1OC	
> 100	15	> 100	CN1C(=O)/C(=C/c2ccc3c(c2)OCO3)N=C1NCC/N=C/c1ccc2c(c1)OCC2	
> 100	7	> 100	CN1C(=O)/C(=C/c2ccc3c(c2)OCO3)N=C1NCC/N=C/c1ccccc1	
> 100	38	> 100	CN1C(=O)/C(=C/c2ccc3c(c2)OCO3)N=C1NCC/N=C/c1ccc2c(c1)OCCO2	
> 100	> 10	> 100	CN1C(=O)/C(=C/c2ccc3c(c2)OCO3)N=C1NCCNCc1ccccc1	
> 100	> 10	> 100	COc1ccc(CNCCNC2=N/C(=C\c3ccc4c(c3)OCO4)C(=O)N2C)cc1	
> 100	> 100	> 100	COc1cc(/C=N/CCNC2=N/C(=C\c3ccc4c(c3)OCO4)C(=O)N2C)cc(OC)c1OC	
> 100	> 10	> 100	CN1C(=O)/C(=C/c2ccc3c(c2)OCO3)N=C1NCCNCc1ccc2c(c1)OCCO2	
> 100	7.3	> 100	COc1ccc(/C=N/CCNC2=N/C(=C\c3ccc4c(c3)OCO4)C(=O)N2C)cc1	
> 100	1.4	> 100	CN1C(=O)/C(=C/c2ccc3c(c2)OCO3)N=C1NCCN.Cl	
